Screening data as filed in PubChem.
Most compounds without a hit are left out; they make up all but 1.6% or so of the library.
HNF4A DNA FP = change in binding of human HNF4 alpha to DNA; HNF4a-FITC DNA binding, fluorescence polarization, 1 h; activity change, % at 10 µM; actives 0.3% (n = 360,000); AID 1224865; in the data active means activity change above about 30%, passing the limit was not always enough
PKA-R1A activ = activates the PKA-R1A holoenzyme complex. AID 504707. actives 0.083% (n = 340,000). PKA-R1A dissociation, Cy5-IP20 fluorescence polarization; scaled: DMSO 0%, 113 µM cGMP 100%. P00514+P68181. activation, % at 11.4 µM;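 active means percent activation above the mean of all tested compounds plus 3 SD, cut at about 19% in these data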;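 further: higher means more PKAc released from R1A so a rise in polarization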
Rpn11 block = blocks the human proteasome subunit Rpn11. O00487. human 26S proteasome, Ub4-pepOG fluorescence polarization; 20S core pre-blocked with epoxomicin. calls only at 20 µM. actives 0.59% (n = 360,000). AID 588493;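 active means inhibition at 20 µM, scaled to each plate's controls, above about 33%, limit read from the data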
Target sequence (O00487 whole entry, looked up): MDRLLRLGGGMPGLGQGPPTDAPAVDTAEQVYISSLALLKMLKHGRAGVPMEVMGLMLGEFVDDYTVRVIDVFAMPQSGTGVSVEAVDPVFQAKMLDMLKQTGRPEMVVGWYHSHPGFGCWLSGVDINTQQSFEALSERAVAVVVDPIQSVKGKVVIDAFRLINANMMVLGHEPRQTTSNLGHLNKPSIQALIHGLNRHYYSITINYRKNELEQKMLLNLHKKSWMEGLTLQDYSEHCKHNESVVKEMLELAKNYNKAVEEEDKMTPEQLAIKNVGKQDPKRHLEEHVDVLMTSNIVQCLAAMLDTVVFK
PKA-R2B act = PKA-R2B complex activation. P22694+P31323. PKA-R2B holoenzyme dissociation, Cy5-IP20 fluorescence polarization; R2B truncated from residue 108, S112A mutant; 0% DMSO only, 100% 113 µM cGMP. activation, % at 11.4 µM. actives 0.079% (n = 340,000). AID 504700;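 active means activation above a cutoff set at the mean over all compounds plus 3 SD, cut at about 18% in these data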;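 further: higher means more holoenzyme dissociation and a rise in polarization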
TPT1 inhibitor = blocks Candida albicans tRNA 2'-phosphotransferase; recombinant caTPT1, FP RNA substrate dephosphorylation; inhibition, % at 5 µM; actives 0.81% (n = 300,000); AID 1962;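 active means inhibition above the mean of all tested compounds plus 3 SD, set per screening campaign, cut at about 24% in these data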;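 further: plate controls were DMSO alone for no effect and ferristatin control at 100 nM for full effect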
CSN inh = CSN deneddylation inhibition | actives 0.38% (n = 360,000) | Q92905 | inhibition, % at 12.5 µM | Purified CSN, SCF-Nedd8-OG deneddylation, fluorescence polarization;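 active means pattern-corrected inhibition above about 35%, with an unprinted fluorescence ratio check between 0.5 and 1.5, limit read from the data, passing the limit was not always enough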;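 further: 0% = enzyme with substrate and 100% = substrate without enzyme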
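Assay system: purified human Csn5 enzyme expressed in HEK293T cells; Input: 0.24 nM Csn5 enzyme, final concentration; Reagent: 10 nM SCFSkp2-Nedd8OG; Compound dosing: 12.5 µM single point; Times: reaction 90 min, room temperature; Technique: fluorescence polarization readout.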
TPT1 inh confirm = TPT1 (C. albicans) inhibition, confirmation; actives 74% (n = 2,400); recombinant caTPT1, fluorescence polarization, RNase T1 coupled; inhibition, % at 5 µM; shares compounds with TPT1 inhibitor;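 active means inhibition above the primary screen limit, the mean inhibition of all tested compounds plus 3 SD, cut at about 25% in these data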
RNase T1 counter = blocks Aspergillus oryzae RNase T1, a TPT1 counter-screen. shares compounds with TPT1 inhibitor. RNase T1 cleavage, fluorescence polarization, 1536-well. inhibition, % at 5 µM. actives 83% (n = 2,400). AID 2153;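 active means inhibition above the solvent-only control well mean plus 3 SD, limit set per screening run, cut at about 23% in these data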;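 further: plate controls were DMSO wells with enzyme for no effect and wells without RNase T1 for full effect; inhibitors block cleavage so intact labeled substrate keeps polarization high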
Target sequence (P00651 whole entry, looked up): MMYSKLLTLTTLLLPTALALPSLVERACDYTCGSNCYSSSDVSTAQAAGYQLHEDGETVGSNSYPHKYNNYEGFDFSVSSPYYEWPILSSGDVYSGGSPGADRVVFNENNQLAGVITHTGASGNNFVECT
CSN5 deneddyl = Csn5 (human) deneddylation inhibition, single-concentration validation. Csn5 deneddylation of SCF-Nedd8OG, fluorescence polarization, 90 min. shares compounds with CSN inh. actives 62% (n = 540). inhibition, % at 16.6 µM. AID 720654; in the data active means inhibition above about 50%;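 further: 0% = DMSO with enzyme and 100% = no enzyme wells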
MMP2 cntr CSN = blocks human MMP-2 in a CSN deneddylation counter-screen. recombinant MMP-2, FRET substrate fluorescence, 60 min. shares compounds with CSN inh. actives 33% (n = 540). inhibition, % at 16.6 µM. AID 720655;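 active means corrected plate-normalized z-score of 5 or more, or -5 or less, or inhibition of 15% or more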;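 further: plate controls were DMSO wells with enzyme for no effect and buffer wells lacking MMP-2 for full effect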
Thrombin cntr = thrombin (bovine) inhibition, counter-screen for CSN hits; shares compounds with CSN inh; bovine thrombin cleavage of Ub4-pepOG, fluorescence polarization; inhibition, % at 16.6 µM; actives 49% (n = 540); AID 720656;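 active means inhibition at or above a set limit, with a fluorescence interference ratio between 0.5 and a set maximum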
The depositor's hits bear a star; i = inactive; x = no result given; + = active, no number.

SMILES	HNF4A DNA FP	PKA-R1A activ	Rpn11 block	PKA-R2B act	TPT1 inhibitor	CSN inh	TPT1 inh confirm	RNase T1 counter	CSN5 deneddyl	MMP2 cntr CSN	Thrombin cntr
CCOC(=O)/C(=C/C1=CC(=C/N(C)C)/C(=O)O1)C(C)=O	66*	3	x	-8	124*	93*	140*	138*	121*	-23	82*
CCOc1cc(/C=C(/C#N)C(=O)Nc2ccc(O)cc2)cc(Br)c1O	54*	-3	x	-4	+	63*	171*	164*	14	-21	68*
COc1ccc2nc(N3C(=O)/C(=C/c4ccccc4)NC3=S)sc2c1	108	-4	x	-1	111*	95*	115*	119*	92*	-12	74*
COc1ccccc1N=C1NC(=O)/C(=C/c2ccc(N(C)C)cc2)S1	144	-15	x	2	119*	41*	131*	125*	153*	-25*	21*
Cc1ccc(S(=O)(=O)N2[C@@H](c3ccc(Cl)cc3)C(C(=O)O)=C[C@H]2CC2CCCC2)cc1	-2	-5	i	-3	x	9	x	x	x	x	x
Nc1ccc(/C=C/C(=O)c2cccs2)cc1	19	-6	x	-4	78*	40*	96*	99*	72*	-16	32*
CCOC(=O)CN1C(=O)S/C(=C/c2ccc(C)o2)C1=O	0	8	i	-7	5	2	x	x	x	x	x
COC1=CC(=Cc2c(N)n3nc(CC(=O)N4CCOCC4)sc3nc2=O)C=C(OC)C1=O	62*	-11	x	-4	50*	88*	132*	131*	94*	-20	83*
CC1=CN2C(=N)/C(=C/c3ccco3)C(=O)N=C2S1	1	-2	i	-2	1	-2	x	x	x	x	x
CCN1/C(=C/c2ccc3cccc(C)c3[n+]2CC)Sc2ccccc21	107*	-1	+	-8	60*	54*	66*	76*	23	-13	20
COc1cc(/C=C2\SC(=S)N(NC(=O)c3ccc(O)cc3)C2=O)ccc1O	50*	-1	x	2	35*	50*	39*	52*	53*	2	65*
O=C(OCC(=O)N1CCCC1)c1c2c(nc3ccccc13)CCCCC2	1	-4	i	-3	2	4	x	x	x	x	x
Cc1[nH]nc2c1C(c1ccsc1C)C(C#N)=C(N)O2 (stereo unspecified)	5	4	i	-6	-3	2	x	x	x	x	x
c1ccc(CN(Cc2ccccc2)c2c3c(nc4ncnn24)CCC3)cc1	-3	-7	i	5	3	4	x	x	x	x	x
